# Measured values as given in PMC3873039 (Anti-Cancer Agents in Medicinal Chemistry, 2013).
# pEC50, pIC50: −log10 of the molar value.
# Key:
# [1] = system: K562; assay: Cell cycle analysis, propidium iodide flow cytometry; assay type: cell-based, human; conditions: K562, IC50 dose, 24 h
# In short: (§1)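 Seeded at 0.5 x 10^6 cells per well in 12-well plates and treated 24 h at the IC50 concentration of each test compound from CellTiter-Glo. Cells were pelleted (400 g, 5 min), PBS-washed and fixed in 80% ethanol overnight at -20 °C. Staining used 50 µg/mL PI plus RNase overnight at 4 °C.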
# [2] = system: non-tumor progenitor cells (CD34+); assay: Cell cycle analysis, propidium iodide flow cytometry; assay type: cell-based; conditions: 24 h, within the IC50 ranges used to treat the leukemic cell lines
# [3] = system: K562; assay: Hoechst 33342 nuclear morphological analysis of apoptosis; assay type: cell-based; conditions: Homo sapiens, K562, 24 h, read-out: AP50 (50% induction of apoptosis), Hoechst 33342 staining (Hoe)
# In short: (§2)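 Seeded at 0.5 x 10⁶ cells/well in 12-well plates and treated 24 h. Cells were pelleted (400 g, 5 min, 4 °C), washed in PBS, fixed in 4% paraformaldehyde, cytospun, air-dried, then stained with 10 μg/ml Hoechst 33342 for 10 min in the dark. Fluorescence microscopy: 200 cells counted, scored by condensed/intense nuclei, shrinkage, blebbing and apoptotic bodies. % apoptotic nuclei calculated. AP50 = concentration giving 50% apoptotic cells.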
# [4] = system: KG1a; assay: CellTiter-Glo luminescent cell viability assay; assay type: cell-based, human; conditions: 24 h; for pIC50: Homo sapiens, KG-1a, read-out: IC50 (50% inhibition of cellular proliferation); for The lowest dose of polyphenols at which there was a significant inhibition of cell proliferation compared to the vehicle control: KG1a, doses 0, 2, 10, 50, 250, 500 µM, p<0.05
# In short: (§3)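 Cells grown in RPMI 1640 with 10% FBS, 1.5 mM L-glutamine and penicillin/streptomycin at 37 °C, 5% CO2. Seeded at 2.5 x 10³ cells/well and exposed 24 h to ethanol-dissolved test compound (0, 2, 10, 50, 250, 500 µM) with 0.1% ethanol vehicle. ATP luminescence normalized to vehicle (100%). IC50 taken from linear regression. Lowest significant dose set by one-way ANOVA/Tukey, p<0.05. Triplicates, three independent experiments.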
# [5] = system: MOLT-3; assay: CellTiter-Glo luminescent cell viability assay; assay type: cell-based, human; conditions: MOLT-3, 24 h, doses 0, 2, 10, 50, 250, 500 µM, p<0.05
# In short: as §3
# [6] = system: THP-1; assay: CellTiter-Glo luminescent cell viability assay; assay type: cell-based, human; conditions: THP-1, 24 h, doses 0, 2, 10, 50, 250, 500 µM, p<0.05
# In short: as §3
# [7] = system: U937; assay: Cell cycle analysis, propidium iodide flow cytometry; assay type: cell-based, human; conditions: U937, IC50 dose, 24 h; vehicle control G0/G1 = 44.03%
# In short: as §1
# [8] = system: HL60; assay: Hoechst 33342 nuclear morphological analysis of apoptosis; assay type: cell-based; conditions: Homo sapiens, HL-60, 24 h, read-out: AP50 (50% induction of apoptosis), Hoechst 33342 staining (Hoe)
# In short: as §2
# [9] = system: JURKAT; assay: NucView caspase 3 activity assay by flow cytometry; assay type: cell-based, human; conditions: 24 h; for pEC50: Homo sapiens, Jurkat, read-out: AP50 (50% induction of apoptosis), Caspase 3 activity assay (C3); for The lowest dose of polyphenols at which there was a significant induction of apoptosis compared to the vehicle control: JURKAT, caspase 3 activity, p<0.05
# In short: (§4)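 Seeded at 0.5 x 10⁶ cells/well and treated 24 h, with series of 0–50 or 0–250 µM depending on compound. Normalized to vehicle (0% apoptosis). Mean ± STD, three independent experiments in triplicate. One-way ANOVA/Tukey, p<0.05. AP50 = concentration giving 50% apoptotic cells.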
# [10] = system: U937; assay: CellTiter-Glo luminescent cell viability assay; assay type: cell-based, human; conditions: U937, 24 h, doses 0, 2, 10, 50, 250, 500 µM, p<0.05
# In short: as §3
# [11] = system: JURKAT; assay: Hoechst 33342 nuclear morphological analysis of apoptosis; assay type: cell-based; conditions: Homo sapiens, 24 h, read-out: AP50 (50% induction of apoptosis), Hoechst 33342 staining (Hoe)
# In short: as §2
# [12] = system: KG1a; assay: Cell cycle analysis, propidium iodide flow cytometry; assay type: cell-based, human; conditions: IC50 dose, 24 h; for Percentage of cells in G0/G1 phase of cell cycle (significant accumulation): vehicle control G0/G1 = 44.6%
# In short: as §1
# [13] = system: non-tumor cells (CD34+); assay: NucView caspase 3 activity assay by flow cytometry; assay type: cell-based; conditions: 24 h; for pEC50: read-out: AP50 (50% induction of apoptosis), Caspase 3 activity assay (C3); for The lowest dose of polyphenols at which there was a significant induction of apoptosis compared to the vehicle control: CD34+ non-tumour control cells, caspase 3 activity, p<0.05
# [14] = system: HL60; assay: CellTiter-Glo luminescent cell viability assay; assay type: cell-based, human; conditions: HL60, 24 h, doses 0, 2, 10, 50, 250, 500 µM, p<0.05
# In short: as §3
# [15] = system: THP-1; assay: Hoechst 33342 nuclear morphological analysis of apoptosis; assay type: cell-based; conditions: Homo sapiens, THP-1, 24 h, read-out: AP50 (50% induction of apoptosis), Hoechst 33342 staining (Hoe)
# In short: as §2
# [16] = system: JURKAT; assay: Cell cycle analysis, propidium iodide flow cytometry; assay type: cell-based, human; conditions: IC50 dose, 24 h, p<0.05
# In short: as §1
# [17] = system: HL60; assay: as above; assay type: cell-based, human; conditions: HL60, IC50 dose, 24 h; vehicle control G0/G1 = 56.8%
# In short: as §1
# [18] = system: MOLT-3; assay: Hoechst 33342 nuclear morphological analysis of apoptosis; assay type: cell-based; conditions: Homo sapiens, MOLT-3, 24 h, read-out: AP50 (50% induction of apoptosis), Hoechst 33342 staining (Hoe)
# In short: as §2
# [19] = system: K562; assay: CellTiter-Glo luminescent cell viability assay; assay type: cell-based, human; conditions: K562, 24 h, doses 0, 2, 10, 50, 250, 500 µM, p<0.05
# In short: as §3
# [20] = system: U937; assay: Hoechst 33342 nuclear morphological analysis of apoptosis; assay type: cell-based; conditions: Homo sapiens, U-937, 24 h, read-out: AP50 (50% induction of apoptosis), Hoechst 33342 staining (Hoe)
# In short: as §2
# [21] = system: K562; assay: NucView caspase 3 activity assay by flow cytometry; assay type: cell-based, human; conditions: for pEC50: Homo sapiens, K562, 24 h, read-out: AP50 (50% induction of apoptosis), Caspase 3 activity assay (C3); for The lowest dose of polyphenols at which there was a significant induction of apoptosis compared to the vehicle control: K562, caspase 3 activity, 24 h, p<0.05
# In short: as §4
# [22] = system: non-tumor cord blood (CD34+) cells; assay: CellTiter-Glo luminescent cell viability assay; assay type: cell-based; conditions: 24 h; for pIC50: read-out: IC50 (50% inhibition of cellular proliferation), CD34+ non-tumour control cells, 24 h treatment; for The lowest dose of polyphenols at which there was a significant inhibition of cell proliferation compared to the vehicle control: CD34+ non-tumour control cells, doses 0, 2, 10, 50, 250, 500 µM, p<0.05
# In short: as §3
# [23] = system: MOLT-3; assay: NucView caspase 3 activity assay by flow cytometry; assay type: cell-based, human; conditions: for pEC50: Homo sapiens, MOLT-3, 24 h, read-out: AP50 (50% induction of apoptosis), Caspase 3 activity assay (C3); for The lowest dose of polyphenols at which there was a significant induction of apoptosis compared to the vehicle control: MOLT-3, caspase 3 activity, 24 h, p<0.05
# In short: as §4
# [24] = system: THP-1; assay: NucView caspase 3 activity assay by flow cytometry; assay type: cell-based, human; conditions: for pEC50: Homo sapiens, THP-1, 24 h, read-out: AP50 (50% induction of apoptosis), Caspase 3 activity assay (C3); for The lowest dose of polyphenols at which there was a significant induction of apoptosis compared to the vehicle control: THP-1, caspase 3 activity, 24 h, p<0.05
# In short: as §4
SMILES,Cell cycle arrest in non-tumour control cells [2],pEC50 [3],pIC50 [4],The lowest dose of polyphenols at which there was a significant inhibition of cell proliferation compared to the vehicle control [4],The lowest dose of polyphenols at which there was a significant inhibition of cell proliferation compared to the vehicle control [5],The lowest dose of polyphenols at which there was a significant inhibition of cell proliferation compared to the vehicle control [6],Percentage of cells in G0/G1 phase of cell cycle (significant accumulation) [7],pEC50 [8],pEC50 [9],The lowest dose of polyphenols at which there was a significant induction of apoptosis compared to the vehicle control [9],The lowest dose of polyphenols at which there was a significant inhibition of cell proliferation compared to the vehicle control [10],pEC50 [11],pEC50 [13],The lowest dose of polyphenols at which there was a significant induction of apoptosis compared to the vehicle control [13],The lowest dose of polyphenols at which there was a significant inhibition of cell proliferation compared to the vehicle control [14],pEC50 [15],Phase of cell cycle accumulation [16],Percentage of cells in G0/G1 phase of cell cycle (significant accumulation) [17],pEC50 [18],The lowest dose of polyphenols at which there was a significant inhibition of cell proliferation compared to the vehicle control [19],also measured
O=c1cc(-c2ccc(O)cc2)oc2cc(O)cc(O)c12 [Apigenin],No Arrest ≤250µM,3.72,3.30,10 µM,50 µM,10 µM,G0/G1 =59%,3.89,4.46,50 µM,10 µM,4.05,< 3.60,250 µM,10 µM,3.66,S-phase,G0/G1=67%,3.90,10 µM,Percentage of cells in S phase of cell cycle (significant accumulation) ([1]; vehicle control S = 32.06%): S =50.2%; Percentage of cells in S phase of cell cycle (significant accumulation) ([12]; vehicle control S = 34.6%): S = 50%; pEC50 [20]: 3.89; pEC50 [21]: 3.82; The lowest dose of polyphenols at which there was a significant induction of apoptosis compared to the vehicle control [21]: 10 µM; pIC50 [22]: < 3.30; The lowest dose of polyphenols at which there was a significant inhibition of cell proliferation compared to the vehicle control [22]: 500 µM; pEC50 [23]: 4.30; The lowest dose of polyphenols at which there was a significant induction of apoptosis compared to the vehicle control [23]: 50 µM; pEC50 [24]: 3.96; The lowest dose of polyphenols at which there was a significant induction of apoptosis compared to the vehicle control [24]: 10 µM
Cc1cc(O)c2c(c1)C(=O)c1cc(O)cc(O)c1C2=O [Emodin],No Arrest <50µM,< 3.30,4.82,2 µM,2 µM,2 µM,G0/G1 =60%,5.22,5.70,2 µM,2 µM,5.05,< 5.00,10 µM,2 µM,5.00,G0/G1 phase,G0/G1 =67.7%,5.05,2 µM,Percentage of cells in G0/G1 phase of cell cycle (significant accumulation) ([1]; vehicle control G0/G1 = 53.7%): G0/G1 =66%; Percentage of cells in G0/G1 phase of cell cycle (significant accumulation) [12]: G0/G1 =52.9%; pEC50 [20]: 4.57; pEC50 [21]: < 5.00; The lowest dose of polyphenols at which there was a significant induction of apoptosis compared to the vehicle control [21]: 2 µM; pIC50 [22]: ~3.82; The lowest dose of polyphenols at which there was a significant inhibition of cell proliferation compared to the vehicle control [22]: 50 µM; pEC50 [23]: 5.30; The lowest dose of polyphenols at which there was a significant induction of apoptosis compared to the vehicle control [23]: 2 µM; pEC50 [24]: 5.11; The lowest dose of polyphenols at which there was a significant induction of apoptosis compared to the vehicle control [24]: 2 µM
O=C(O)c1cc(O)c2c(c1)C(=O)c1cccc(O)c1C2=O [Rhein],No Arrest <50µM,< 3.30,3.77,50 µM,50 µM,50 µM,G0/G1 =55%,< 3.30,< 3.60,50 µM,50 µM,< 3.30,< 3.60,50 µM,50 µM,4.22,S-phase,G0/G1=65%,3.58,50 µM,Percentage of cells in G0/G1 phase of cell cycle (significant accumulation) [12]: G0/G1 =49%; pEC50 [20]: 3.85; pEC50 [21]: < 3.60; The lowest dose of polyphenols at which there was a significant induction of apoptosis compared to the vehicle control [21]: 50 µM; pIC50 [22]: 3.42; The lowest dose of polyphenols at which there was a significant inhibition of cell proliferation compared to the vehicle control [22]: 250 µM; pEC50 [23]: 3.70; The lowest dose of polyphenols at which there was a significant induction of apoptosis compared to the vehicle control [23]: 50 µM; pEC50 [24]: 4.30; The lowest dose of polyphenols at which there was a significant induction of apoptosis compared to the vehicle control [24]: 50 µM
